How the values were obtained:
NCI-H460 [1] = experiment: Cytotoxicity against human NCI-H460 cells assessed as cell death in serum free medium at 75 nM after 12 hrs by Hoechst 33342/propidium iodide staining based fluorescence microscopy; assay type: functional
Procedure, shortened: (§1)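 NCI-H460 human lung cancer cells exposed 12 h to 10 nM–10 μM drug, including a 50 nM single-concentration test. Nuclei were stained with Hoechst 33342 and necrotic cells with propidium iodide. Apoptotic cells were scored by condensed or fragmented blue nuclei and necrotic cells by red PI staining. Total cell death (apoptosis plus necrosis) was recorded; N = 6.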

NCI-H460 [2] = experiment: Cytotoxicity against human NCI-H460 cells assessed as cell viability at 1 nM after 48 hrs by MTT assay; assay type: functional; settings: NCI-H460, 48 h, read-out: Activity
Procedure, shortened: (§2)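 Viability of NCI-H460 cells was measured by MTT (mitochondrial enzymatic activity) after 48 h exposure, within a dose series spanning 1 nM–10 μM. N = 9, analysed by two-way ANOVA.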

NCI-H460 [3] = experiment: Cytotoxicity against human NCI-H460 cells assessed as cell viability at 25 nM after 48 hrs by MTT assay; assay type: functional; settings: NCI-H460, 48 h, read-out: Activity; procedure, shortened: as §2
NCI-H460 [4] = experiment: Cytotoxicity against human NCI-H460 cells assessed as cell death in serum free medium at 1000 nM after 12 hrs by Hoechst 33342/propidium iodide staining based fluorescence microscopy; assay type: functional; procedure, shortened: as §1
NCI-H460 [5] = experiment: Cytotoxicity against human NCI-H460 cells assessed as cell viability at 50 nM after 48 hrs by MTT assay; assay type: functional; settings: NCI-H460, 48 h, read-out: Activity; procedure, shortened: as §2
NCI-H460 [6] = experiment: Cytotoxicity against human NCI-H460 cells assessed as cell death in serum free medium at 25 nM after 12 hrs by Hoechst 33342/propidium iodide staining based fluorescence microscopy; assay type: functional; procedure, shortened: as §1
NCI-H460 [7] = experiment: Cytotoxicity against human NCI-H460 cells assessed as cell viability at 500 nM after 48 hrs by MTT assay; assay type: functional; settings: NCI-H460, 48 h, read-out: Activity; procedure, shortened: as §2
NCI-H460 [8] = experiment: Cytotoxicity against human NCI-H460 cells assessed as cell viability at 100 nM after 48 hrs by MTT assay; assay type: functional; settings: NCI-H460, 48 h, read-out: Activity; procedure, shortened: as §2
NCI-H460 [9] = experiment: Cytotoxicity against human NCI-H460 cells assessed as cell death in serum free medium at 10000 nM after 12 hrs by Hoechst 33342/propidium iodide staining based fluorescence microscopy; assay type: functional; procedure, shortened: as §1
NCI-H460 [10] = experiment: Cytotoxicity against human NCI-H460 cells assessed as cell death in serum free medium at 50 nM after 12 hrs by Hoechst 33342/propidium iodide staining based fluorescence microscopy; assay type: functional; procedure, shortened: as §1
NCI-H460 [11] = experiment: Cytotoxicity against human NCI-H460 cells assessed as cell viability after 48 hrs by MTT assay; assay type: functional; settings: NCI-H460, 48 h
Procedure, shortened: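 NCI-H460 cells were exposed to drug for 48 h, and viability was read by MTT as mitochondrial enzymatic activity. GI50 was derived from dose-response curves (1 nM–10 μM). Values are from three independent experiments with duplicate determinations, given with standard error of the mean.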

NCI-H460 [12] = experiment: Cytotoxicity against human NCI-H460 cells assessed as cell viability at 10 nM after 48 hrs by MTT assay; assay type: functional; settings: NCI-H460, 48 h, read-out: Activity; procedure, shortened: as §2
NCI-H460 [13] = experiment: Cytotoxicity against human NCI-H460 cells assessed as cell death in serum free medium at 10 nM after 12 hrs by Hoechst 33342/propidium iodide staining based fluorescence microscopy; assay type: functional; procedure, shortened: as §1
NCI-H460 [14] = experiment: Induction of apoptosis in human NCI-H460 cells in serum free medium after 12 hrs by Hoechst 33342/propidium iodide staining based fluorescence microscopy; assay type: functional, cell-based; settings: for IC50: NCI-H460, 12 h
Procedure, shortened: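 NCI-H460 cells treated for 12 h at 10 nM to 10 μM. Total cell death (apoptosis plus necrosis) scored by Hoechst 33342/propidium iodide staining, with N = 6 and two-way ANOVA. IC50 obtained by nonlinear regression. Table values are the mean of three independent experiments with duplicate determinations.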

NCI-H460 [15] = experiment: Cytotoxicity against human NCI-H460 cells assessed as cell death in serum free medium at 100 nM after 12 hrs by Hoechst 33342/propidium iodide staining based fluorescence microscopy; assay type: functional; procedure, shortened: as §1
NCI-H460 [16] = experiment: Induction of apoptosis in human NCI-H460 cells in serum free medium at 50 nM after 12 hrs by Hoechst 33342/propidium iodide staining based fluorescence microscopy; assay type: functional
Procedure, shortened: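 NCI-H460 cells exposed to a single 50 nM concentration for 12 h. Cells stained with Hoechst 33342 and propidium iodide. Blue cells with condensed or fragmented nuclei were scored as apoptotic and red, ruptured cells as necrotic. Result given as % apoptotic cell death; N = 6, one-way ANOVA.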

NCI-H460 [17] = experiment: Growth inhibition of human NCI-H460 cells after 48 hrs by MTT assay; assay type: functional
Procedure, shortened: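 NCI-H460 viability measured by MTT (mitochondrial enzymatic activity) after 48 h exposure at 1 nM to 10 μM. GI50 derived from dose-response curves, with N = 9 and two-way ANOVA. Values are the mean of three independent experiments with duplicate determinations.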

NCI-H460 [18] = experiment: Cytotoxicity against human NCI-H460 cells assessed as cell death in serum free medium at 500 nM after 12 hrs by Hoechst 33342/propidium iodide staining based fluorescence microscopy; assay type: functional; procedure, shortened: as §1
NCI-H460 [19] = experiment: Cytotoxicity against human NCI-H460 cells assessed as cell death in serum free medium at 250 nM after 12 hrs by Hoechst 33342/propidium iodide staining based fluorescence microscopy; assay type: functional; procedure, shortened: as §1
NCI-H460 [20] = experiment: Cytotoxicity against human NCI-H460 cells assessed as cell viability at 1000 nM after 48 hrs by MTT assay; assay type: functional; settings: NCI-H460, 48 h, read-out: Activity; procedure, shortened: as §2
NCI-H460 [21] = experiment: Ratio of digitoxin IC50 to compound IC50 for human NCI-H460 cells after 12 hrs by Hoechst 33342/propidium iodide staining based fluorescence microscopy; assay type: functional

Compound	Activity (NCI-H460 [1])	viability at 0.001 µM (NCI-H460 [2])	viability at 0.025 µM (NCI-H460 [3])	Activity (NCI-H460 [4])	viability at 0.05 µM (NCI-H460 [5])	Activity (NCI-H460 [6])	viability at 0.5 µM (NCI-H460 [7])	viability at 0.1 µM (NCI-H460 [8])	Activity (NCI-H460 [9])	Activity (NCI-H460 [10])	GI50 (NCI-H460 [11])	viability at 0.01 µM (NCI-H460 [12])	Activity (NCI-H460 [13])	Activity (NCI-H460 [14])	IC50 (NCI-H460 [14])	Activity (NCI-H460 [15])	Activity (NCI-H460 [16])	GI50 (NCI-H460 [17])	GI50 (NCI-H460 [17]; NCI-H460, 48 h)	Activity (NCI-H460 [18])	other results
CC[C@@H]1O[C@@H](O[C@H]2CC[C@@]3(C)[C@H](CC[C@@H]4[C@@H]3CC[C@]3(C)[C@@H](C5=CC(=O)OC5)CC[C@]43O)C2)CC[C@H]1O	39.69%	73.3%	9.23%	100%	8.21%	19.43%	5.41%	6.81%	100%	22.56%	2.19 nM	20.6%	13.46%	Dose-dependent effect	87.3 nM	69.05%	18.75%	Dose-dependent effect	2 nM	99.58%	Activity (NCI-H460 [19]): 87.87%; viability at 1 µM (NCI-H460 [20]): 4.5%
CC[C@@H]1O[C@@H](O[C@H]2CC[C@@]3(C)[C@H](CC[C@@H]4[C@@H]3CC[C@]3(C)[C@@H](C5=CC(=O)OC5)CC[C@]43O)C2)[C@H](O)[C@H](O)[C@H]1O	71.83%	73.2%	10.3%	100%	8.28%	24.93%	6.13%	6.64%	100%	42.16%	2.14 nM	20%	15.02%	Dose-dependent effect	56.9 nM	80.15%	30.625%	Dose-dependent effect	2 nM	100%	Activity (NCI-H460 [19]): 98.51%; viability at 1 µM (NCI-H460 [20]): 5.71%
CC(C)C[C@@H]1O[C@@H](O[C@H]2CC[C@@]3(C)[C@H](CC[C@@H]4[C@@H]3CC[C@]3(C)[C@@H](C5=CC(=O)OC5)CC[C@]43O)C2)[C@H](O)[C@H](O)[C@H]1O	24.5%	82.4%	40.6%	100%	26.1%	14.36%	6.69%	12.4%	100%	17.66%	13.4 nM	57.7%	12.15%	Dose-dependent effect	167 nM	36.73%	9.9487%	Dose-dependent effect	13 nM	100%	Activity (NCI-H460 [19]): 68.62%; viability at 1 µM (NCI-H460 [20]): 5.9%
CC(C)[C@@H]1O[C@@H](O[C@H]2CC[C@@]3(C)[C@H](CC[C@@H]4[C@@H]3CC[C@]3(C)[C@@H](C5=CC(=O)OC5)CC[C@]43O)C2)[C@H](O)[C@H](O)[C@H]1O	37.08%	77.4%	35%	100%	22.8%	19.33%	6.11%	9.88%	100%	24.42%	6.32 nM	47.3%	12.81%	Dose-dependent effect	130 nM	45.94%	15.425%	Dose-dependent effect	6 nM	100%	Activity (NCI-H460 [19]): 73.97%; viability at 1 µM (NCI-H460 [20]): 5.76%
C[C@@H]1O[C@@H](O[C@H]2CC[C@@]3(C)[C@H](CC[C@@H]4[C@@H]3CC[C@]3(C)[C@@H](C5=CC(=O)OC5)CC[C@]43O)C2)[C@H](O)[C@H](O)[C@H]1O	78.16%	77.8%	8.72%	100%	7.16%	24.53%	5.81%	6.11%	100%	48.79%	2.1 nM	11.8%	16.47%	Dose-dependent effect	51.7 nM	89.5%	41.603%	Dose-dependent effect	2 nM	100%	Ratio IC50 (NCI-H460 [21]): 4; Activity (NCI-H460 [19]): 100%; viability at 1 µM (NCI-H460 [20]): 5.46%
CCC[C@@H]1O[C@@H](O[C@H]2CC[C@@]3(C)[C@H](CC[C@@H]4[C@@H]3CC[C@]3(C)[C@@H](C5=CC(=O)OC5)CC[C@]43O)C2)[C@H](O)[C@H](O)[C@H]1O	34.1%	81.4%	16.1%	100%	9.27%	20.15%	5.87%	7.06%	100%	23.16%	4.88 nM	39.3%	15.86%	Dose-dependent effect	116 nM	52.06%	15.692%	Dose-dependent effect	5 nM	100%	Activity (NCI-H460 [19]): 84.94%; viability at 1 µM (NCI-H460 [20]): 5.81%

Reference: ChEMBL document CHEMBL1817593, “C5'-Alkyl Substitution Effects on Digitoxigenin α-l-Glycoside Cancer Cytotoxicity” (ACS Med Chem Lett, 2011)
